{"source": "ChEMBL document CHEMBL3352418", "about": "(Bioorg Med Chem, 2014)", "key": {"[1]": {"experiment": "Cmax in guinea pig at 10.9 mg/kg, po", "type": "ADME, organism-based, Cavia porcellus", "design": "dose 10.9 mg/kg, route oral", "conditions": "in vivo", "procedure,_shortened": "(§1)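 Single oral dose of 10.9 mg/kg to male animals, n = 3.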"}, "[2]": {"experiment": "Tmax in guinea pig at 10.9 mg/kg, po", "type": "ADME, organism-based, Cavia porcellus", "design": "dose 10.9 mg/kg, route oral", "conditions": "in vivo", "procedure,_shortened": "as §1"}, "[3]": {"experiment": "AUC in guinea pig at 10.9 mg/kg, po", "type": "ADME, organism-based, Cavia porcellus", "design": "dose 10.9 mg/kg, route oral", "conditions": "plasma", "procedure,_shortened": "as §1"}, "[4]": {"experiment": "Cmax in dog at 1.09 mg/kg, iv and 10.9 mg/kg, po", "type": "ADME, organism-based, Canis lupus familiaris", "conditions": "in vivo", "procedure,_shortened": "(§2)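 Male animals (n = 3) dosed at 1.09 mg/kg iv and 10.9 mg/kg p.o.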"}, "[5]": {"experiment": "Tmax in dog at 1.09 mg/kg, iv and 10.9 mg/kg, po", "type": "ADME, organism-based, Canis lupus familiaris", "conditions": "in vivo", "procedure,_shortened": "as §2"}, "[6]": {"experiment": "AUC in dog at 1.09 mg/kg, iv and 10.9 mg/kg, po", "type": "ADME, organism-based, Canis lupus familiaris", "conditions": "plasma", "procedure,_shortened": "as §2"}, "[7]": {"experiment": "Volume of distribution at steady state in dog at 1.09 mg/kg, iv and 10.9 mg/kg, po", "type": "ADME, organism-based, Canis lupus familiaris", "conditions": "in vivo, read-out: Vdss", "procedure,_shortened": "as §2"}, "[8]": {"experiment": "Total body clearance in dog at 1.09 mg/kg, iv and 10.9 mg/kg, po", "type": "ADME, organism-based, Canis lupus familiaris", "conditions": "in vivo", "procedure,_shortened": "as §2"}, "[9]": {"experiment": "Oral bioavailability in dog at 10.9 mg/kg", "type": "ADME, organism-based, Canis lupus familiaris", "conditions": "in vivo", "procedure,_shortened": "as §2"}, "[10]": {"experiment": "Cmax in monkey at 20 mg/kg, po", "type": "ADME, organism-based, Macaca mulatta", "design": "dose 20 mg/kg, route oral", "conditions": "rhesus monkey, in vivo", "procedure,_shortened": "(§3)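 Oral dose of 20 mg/kg given to both sexes: males (n = 2) and females (n = 2).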"}, "[11]": {"experiment": "Tmax in monkey at 20 mg/kg, po", "type": "ADME, organism-based, Macaca mulatta", "design": "dose 20 mg/kg, route oral", "conditions": "rhesus monkey, in vivo", "procedure,_shortened": "as §3"}, "[12]": {"experiment": "AUC in monkey at 20 mg/kg, po", "type": "ADME, organism-based, Macaca mulatta", "design": "dose 20 mg/kg, route oral", "conditions": "rhesus monkey, plasma", "procedure,_shortened": "as §3"}}}
{"molecule": "COc1cccc(CNC(=O)c2nc3scc(COCc4ccc(C(=O)[O-])cc4)c3c(=O)[n-]2)c1.[Na+].[Na+]", "values": [{"measurement": "Cmax", "setting": "[1]", "value": 1440, "unit": "ng/mL"}, {"measurement": "Tmax", "setting": "[2]", "value": 0.67, "unit": "h"}, {"measurement": "AUC", "setting": "[3]", "value": 8360, "unit": "ng·h/mL"}, {"measurement": "Cmax", "setting": "[4]", "value": 2440, "unit": "ng/mL"}, {"measurement": "Tmax", "setting": "[5]", "value": 2, "unit": "h"}, {"measurement": "AUC", "setting": "[6]", "value": 27100, "unit": "ng·h/mL"}, {"measurement": "Vd", "setting": "[7]", "value": 0.395, "unit": "L/kg"}, {"measurement": "clearance", "setting": "[8]", "value": 1.85, "unit": "mL/min/kg"}, {"measurement": "bioavailability", "setting": "[9]", "value": 29, "unit": "%"}, {"measurement": "Cmax", "setting": "[10]", "value": 6610, "unit": "ng/mL"}, {"measurement": "Tmax", "setting": "[11]", "value": 3, "unit": "h"}, {"measurement": "AUC", "setting": "[12]", "value": 82400, "unit": "ng·h/mL"}]}
